NPY1 pot ag: NPY-Y1 receptor potentiators or agonists, primary screen, cell-based. 220,000 tested, 0.37% active. AID 1304, 2008. Neuropeptide Y receptor type 1 (Homo sapiens), P25929. activation, % at 3.6 µM. NPY-Y1 expressing cells, potentiator/agonist activation; in the data active = activation above about 33%, passing the limit was not always enough;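 note: cells stimulated with NPY at EC10 then isoproterenol at EC100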
Target sequence (P25929 whole entry, looked up): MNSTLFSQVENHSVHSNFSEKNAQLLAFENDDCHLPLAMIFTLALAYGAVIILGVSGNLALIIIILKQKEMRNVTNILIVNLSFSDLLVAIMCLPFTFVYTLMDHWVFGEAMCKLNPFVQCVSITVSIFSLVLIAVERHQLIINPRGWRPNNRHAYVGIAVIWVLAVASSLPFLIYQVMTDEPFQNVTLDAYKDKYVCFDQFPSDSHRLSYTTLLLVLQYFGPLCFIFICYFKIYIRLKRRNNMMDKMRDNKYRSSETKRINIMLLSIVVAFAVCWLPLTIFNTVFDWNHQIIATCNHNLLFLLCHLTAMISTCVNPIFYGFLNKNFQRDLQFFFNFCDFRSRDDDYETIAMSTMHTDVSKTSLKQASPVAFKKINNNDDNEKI
NPY-Y2 PAM-ag: NPY-Y2 potentiators or agonists, primary screen, cell-based | cells expressing NPY-Y2, potentiator/agonist read-out | activation, % at 3.6 µM | AID 1359, 2008 | 220,000 tested, 0.45% active; in the data active = activation above about 27%;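 note: cells stimulated with NPY near EC25 plus isoproterenol at EC100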
NPY Y1 blocker: NPY-Y1 receptor antagonists, primary screen, cell-based. HEK293-CNG Y1 cells, membrane potential fluorescence; NPY at EC95, then isoproterenol. inhibition, % at 3.6 µM. 200,000 tested, 1% active;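 active = inhibition above the campaign mean inhibition of all tested compounds plus 3 SD, cut at about 20% in these data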
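Benchmarks – high control isoproterenol alone, low control NPY with isoproterenol · Material – HEK293 Y1/CNG channel cell line · Times – dye 3 h, compound 60 min room temperature, stimulation 45 min · Probe or stimulus – NPY (25 nM), isoproterenol (1 µM), Ro 20-1724 (25 µM) · Evaluation – % inhibition of NPY effect · Signal – fluorescence, membrane potential probe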
Furin inhibitor: human furin inhibitors, primary screen, biochemical, fluorescence intensity. purified furin, fluorogenic substrate cleavage. P09958. 220,000 tested, 0.061% active. inhibition, % at 20 µM or 30 µM; in the data active = inhibition above about 25%
NPY-Y2 antag: NPY-Y2 receptor antagonists, primary screen, cell-based. Neuropeptide Y receptor type 2 (Homo sapiens), P49146. NPY-Y2 expressing cells, antagonist mode. inhibition, % at 2.7 µM. 140,000 tested, 0.99% active. AID 793, 2007; in the data active = inhibition above about 17%
Cl transport mod: KCC2 cotransporter modulators, thallium flux, primary screen, cell-based, HEK293 KCC2, FluoZin-2 fluorescence, MLSMR; Solute carrier family 12 member 5 (Homo sapiens), Q9H2X9; KCC2 cells, thallium flux FluoZin-2 fluorescence; B-score of Tl+ flux slope (higher = more flux/activation; lower = inhibition) at 10 µM; 190,000 tested, 2.2% active;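 active = thallium flux slope and its plate-corrected score both differing from the plate sample mean at a set confidence after two filtering rounds, in either direction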;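 note: slope of fluorescence scaled to starting intensity during 10 to 20 s after thallium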
KCC2 sec1: KCC2 modulators in sodium-free buffer, confirmation, cell-based, HEK293 KCC2, thallium flux, secondary assay | normalised thallium flux (F/F0 slope) at 10 µM | shares compounds with Cl transport mod | 3,700 tested, 15% active | FluoZin2 fluorescence; hits give high values;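 active = thallium flux slope above the same plate's solvent-only control mean plus 3 SD; inconclusive = the two replicate wells disagree; inactive = no significant difference from solvent-only control wells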
KCC2 bumet counter: thallium flux persisting under bumetanide in KCC2 cells, confirmation, counter-screen for KCC2 modulator project, cell-based, HEK293 KCC2, FluoZin2, secondary assay 3; HEK293-KCC2 + bumetanide/ouabain; hits give high values; shares compounds with Cl transport mod; normalized thallium flux at 10 µM; 3,700 tested, 49% active; AID 1714, 2009;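 active = thallium entry rate above the same plate's blocked-transporter control wells by more than 3 SD; inconclusive = the two repeat wells disagree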;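 note: raw slope of fluorescence over initial fluorescence between 10 and 20 s after thallium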
KCC2 sec2: KCC2 modulators without ouabain present, confirmation, cell-based, HEK293 KCC2, thallium flux, FluoZin2, secondary assay 2 | shares compounds with Cl transport mod | thallium flux FluoZin2 fluorescence; actives lie on both sides; F/F0 rise rate, 10–20 s post-thallium | normalized thallium flux at 10 µM | 3,700 tested, 23% active | AID 1715, 2009;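 active = thallium flux slope more than 3 SD above or below the plate's solvent-only control mean, mostly below; inconclusive = the two repeat wells disagreed; inactive = no significant shift from solvent-only controls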
HEK293 Tl flux: thallium flux modulation in parental HEK cells, confirmation, counter-screen for KCC2 modulator project, cell-based, counterscreen 1; shares compounds with Cl transport mod; HEK293 parental cells, thallium flux FluoZin2, ouabain; baseline-ratio fluorescence slope, 10–20 s after thallium; thallium flux rate (normalised fluorescence) at 10 µM; 3,700 tested, 46% active; AID 1716, 2009;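 active = thallium flux rate significantly above the same plate's solvent-only control wells, beyond their mean plus 3 SD; inconclusive = the two replicate wells gave conflicting results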
KCC2 retest ouab: KCC2 inhibitors and activators, ouabain retest, confirmation, HEK-KCC2 cells | shares compounds with Cl transport mod | HEK293-KCC2, thallium flux FluoZin2 fluorescence; bidirectional: low = inhibitor, high = activator | raw Tl+ flux slope (below DMSO = inhibition, above = activation) at 10 µM | 3,700 tested, 48% active | AID 1717, 2009;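 active = thallium flux slope beyond 3 SD from same-plate DMSO control mean in most replicates, usually higher, sometimes lower; inconclusive = repeat tests gave conflicting results; inactive = no significant difference from controls in most replicates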;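 note: slope of initial-normalized fluorescence between seconds 10 and 20 after thallium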
HEK counter2: native HEK Tl+ uptake effects, second counter-screen – HEK cells, counterscreen 2, counter-screen for KCC2 modulator project, confirmation | thallium flux slope at 10 µM | shares compounds with Cl transport mod | 3,700 tested, 33% active | HEK293 parental, thallium flux FluoZin-2 fluorescence slope;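 active = thallium flux slope above the same plate's solvent-control mean plus 3 SD in both duplicate wells; inconclusive = duplicate wells that disagreed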;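 note: run without ouabain in cells lacking the KCC2 cotransporter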
Of the large screens only hits and unclear results are named; the others gave an inactive call (follow-up assays come after a bar, where shown). Compounds with a hit are over-represented: about 3.7% of the library has one in this group of screens.

O=C(Cn1nc2ccccc2n1)N/N=C/c1cc(Cl)cc([N+](=O)[O-])c1O	Cl transport mod -5.3 (no result: NPY-Y2 antag) | KCC2 sec1 inactive | KCC2 bumet counter inconclusive | KCC2 sec2 0.025 | HEK293 Tl flux inactive | KCC2 retest ouab inconclusive | HEK counter2 inactive
C/C(=N\Nc1ccc(C(=O)O)cc1)c1ccc(S(=O)(=O)NCc2ccco2)cc1	Cl transport mod 4.5 (no result: NPY Y1 blocker, NPY-Y2 antag) | KCC2 sec1 inactive | KCC2 bumet counter inactive | KCC2 sec2 inactive | HEK293 Tl flux inactive | KCC2 retest ouab inactive | HEK counter2 0.01
CCC1=NN2C(=N)/C(=C\c3cccn3-c3c(C)cccc3C)C(=O)N=C2S1	Cl transport mod 9.04 (no result: NPY-Y2 antag) | KCC2 sec1 inconclusive | KCC2 bumet counter 0.0282 | KCC2 sec2 inactive | HEK293 Tl flux 0.0324 | KCC2 retest ouab 0.0297 | HEK counter2 0.0146
O=[N+]([O-])c1ccccc1/C=N/n1c(C2CCCCC2)n[nH]c1=S	Cl transport mod 11 | KCC2 sec1 inactive | KCC2 bumet counter 0.0325 | KCC2 sec2 inactive | HEK293 Tl flux 0.024 | KCC2 retest ouab 0.0307 | HEK counter2 0.0193
CCN1CCN(C(=O)C(C)Nc2ccc(OC)cc2OC)CC1 (stereo unspecified)	none (no result: NPY-Y2 antag)
O=C(NCCCCc1ccccc1)C1CC(c2ccccc2C(F)(F)F)=NO1 (stereo unspecified)	Cl transport mod -4.18 (no result: NPY1 pot ag, NPY-Y2 PAM-ag, NPY Y1 blocker, NPY-Y2 antag) | KCC2 sec1 inactive | KCC2 bumet counter inactive | KCC2 sec2 0.0233 | HEK293 Tl flux inactive | KCC2 retest ouab 0.0163 | HEK counter2 inactive
COc1ccc(/C=c2\s/c(=C/C(=O)c3ccc(C)cc3)[nH]c2=O)cc1OC	none
COc1cc(C(=S)N2CCOCC2)cc(OC)c1OC(=O)Cc1ccc(F)cc1	Cl transport mod -4.3 | KCC2 sec1 inactive | KCC2 bumet counter inactive | KCC2 sec2 0.028 | HEK293 Tl flux inactive | KCC2 retest ouab 0.016 | HEK counter2 inactive
CC(=O)NCCC(=O)N1CCCC(CNC(=O)c2ccc(-c3ccccc3)cc2)C1 (stereo unspecified)	Cl transport mod -4.5 (no result: NPY-Y2 antag) | KCC2 sec1 inactive | KCC2 bumet counter inactive | KCC2 sec2 inconclusive | HEK293 Tl flux inactive | KCC2 retest ouab 0.013 | HEK counter2 inactive
CCn1c(/C=C/c2ccccc2)nc2ccccc21	none (no result: Cl transport mod)
COc1ccccc1Nc1ccc(C(=O)NCc2cccs2)cn1	none (no result: NPY-Y2 antag)
